In ChEMBL document CHEMBL1145924 (J Med Chem, 2003):

species: Cavia porcellus; assay: Full pA2 value of compound at 3-30 nM concentration of mepyramine in guinea pig ileum; format: functional; conditions: read-out: pA2 (converted)

Row | SMILES | Kb [nM]
1 | c1ccc(C(CCc2nc(CCNCCCCc3ccccn3)c[nH]2)c2ccccc2)cc1 | 0.661

target: T1, Histamine H1 receptor (Cavia porcellus, UniProt P31389); assay: Apparent pA2 value of compound at 10 nM concentration of mepyramine in guinea pig aorta; conditions: not given
T1 sequence (P31389 whole entry): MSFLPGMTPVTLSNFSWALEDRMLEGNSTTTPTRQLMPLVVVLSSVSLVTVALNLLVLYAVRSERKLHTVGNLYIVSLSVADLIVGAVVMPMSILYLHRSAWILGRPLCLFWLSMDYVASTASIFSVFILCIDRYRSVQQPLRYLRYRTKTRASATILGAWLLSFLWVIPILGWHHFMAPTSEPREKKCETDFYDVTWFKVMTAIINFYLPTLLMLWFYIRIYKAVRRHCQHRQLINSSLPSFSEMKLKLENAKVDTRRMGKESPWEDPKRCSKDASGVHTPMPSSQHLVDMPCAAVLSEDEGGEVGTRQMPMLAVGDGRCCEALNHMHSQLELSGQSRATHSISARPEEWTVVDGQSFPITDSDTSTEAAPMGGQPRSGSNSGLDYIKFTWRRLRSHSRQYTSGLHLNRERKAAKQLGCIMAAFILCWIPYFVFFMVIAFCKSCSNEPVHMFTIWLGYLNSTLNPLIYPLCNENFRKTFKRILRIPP

Row | SMILES | Kb [nM]
2 | c1ccc(C(CCc2nc(CCNCCc3cccnc3)c[nH]2)c2ccccc2)cc1 | 3.24

target: Histamine H1 receptor (Cavia porcellus) (UniProt P31389); assay: Maximum response (E max) against H1 receptor in guinea pig ileum; format: tissue-based; conditions: not given
Sequence (P31389 whole entry): as above

Row | SMILES | Emax [%]
3 | c1ccc(C(CCc2nc(CCNCCc3ccccn3)c[nH]2)c2ccccc2)cc1 | 92
4 | c1ccc(C(CCc2nc(CCNCCc3cccnc3)c[nH]2)c2ccccc2)cc1 | 64
5 | c1ccc(C(CCc2nc(CCNCCc3cnc[nH]3)c[nH]2)c2ccccc2)cc1 | 96
6 | c1ccc(C(CCc2nc(CCNCCCc3ccccn3)c[nH]2)c2ccccc2)cc1 | 80
7 | c1ccc(C(CCc2nc(CCNCCCCc3ccccn3)c[nH]2)c2ccccc2)cc1 | 89

target: Muscarinic acetylcholine receptor M3 (Cavia porcellus, UniProt Q8VH26); assay: Antagonistic activity for carbachol induced contractions in guinea pig ileum against Muscarinic acetylcholine receptor M3 in the presence of mepyramine at a concentration of 1-3 micro M; format: functional, tissue-based; conditions: read-out: pA2 (converted)
Sequence (Q8VH26 whole entry): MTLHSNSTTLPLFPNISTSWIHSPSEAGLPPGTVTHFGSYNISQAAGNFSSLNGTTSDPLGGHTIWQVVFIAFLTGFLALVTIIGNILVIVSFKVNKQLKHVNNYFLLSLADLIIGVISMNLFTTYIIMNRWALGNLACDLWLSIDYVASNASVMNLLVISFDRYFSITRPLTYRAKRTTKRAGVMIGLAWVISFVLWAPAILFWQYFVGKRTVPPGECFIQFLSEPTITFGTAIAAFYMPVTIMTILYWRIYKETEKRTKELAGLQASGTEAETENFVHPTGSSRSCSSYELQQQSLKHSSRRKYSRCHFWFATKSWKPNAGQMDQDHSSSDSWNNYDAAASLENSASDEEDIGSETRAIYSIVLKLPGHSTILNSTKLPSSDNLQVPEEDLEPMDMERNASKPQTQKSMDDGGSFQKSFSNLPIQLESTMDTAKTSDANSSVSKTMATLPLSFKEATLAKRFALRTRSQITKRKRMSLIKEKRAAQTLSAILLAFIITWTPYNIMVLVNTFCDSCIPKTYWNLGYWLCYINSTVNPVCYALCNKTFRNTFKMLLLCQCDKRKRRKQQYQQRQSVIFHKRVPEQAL

Row | SMILES | Kb [nM]
8 | c1ccc(C(CCc2nc(CCNCCc3ccccn3)c[nH]2)c2ccccc2)cc1 | 5010
9 | c1ccc(C(CCc2nc(CCNCCc3cccnc3)c[nH]2)c2ccccc2)cc1 | 7080
10 | c1ccc(C(CCc2nc(CCNCCc3cnc[nH]3)c[nH]2)c2ccccc2)cc1 | 4790
11 | c1ccc(C(CCc2nc(CCNCCCc3ccccn3)c[nH]2)c2ccccc2)cc1 | 457
12 | c1ccc(C(CCc2nc(CCNCCCCc3ccccn3)c[nH]2)c2ccccc2)cc1 | 741

target: T2, Histamine H1 receptor (Rattus norvegicus, UniProt P31390); assay: Apparent pA2 value of compound at 50 nM concentration of mepyramine in rat aorta; format: functional, tissue-based; conditions: read-out: pA2 (converted)
T2 sequence (P31390 whole entry): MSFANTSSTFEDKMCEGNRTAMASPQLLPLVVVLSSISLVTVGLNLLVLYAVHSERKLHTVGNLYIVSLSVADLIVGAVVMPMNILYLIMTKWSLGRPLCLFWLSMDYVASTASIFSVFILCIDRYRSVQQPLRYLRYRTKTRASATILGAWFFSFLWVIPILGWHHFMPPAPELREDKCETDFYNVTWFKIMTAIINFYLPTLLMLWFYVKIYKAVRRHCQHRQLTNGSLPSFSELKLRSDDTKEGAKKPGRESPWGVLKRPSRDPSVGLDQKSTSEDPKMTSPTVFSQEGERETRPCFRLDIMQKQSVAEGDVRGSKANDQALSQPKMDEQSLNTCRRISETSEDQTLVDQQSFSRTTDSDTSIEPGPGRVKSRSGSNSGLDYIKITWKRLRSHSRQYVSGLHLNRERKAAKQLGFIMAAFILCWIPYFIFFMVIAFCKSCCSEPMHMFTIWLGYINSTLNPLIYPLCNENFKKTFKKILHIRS

Row | SMILES | Kb [nM]
13 | c1ccc(C(CCc2nc(CCNCCc3ccccn3)c[nH]2)c2ccccc2)cc1 | 10.5
14 | c1ccc(C(CCc2nc(CCNCCc3cnc[nH]3)c[nH]2)c2ccccc2)cc1 | 9.55
15 | c1ccc(C(CCc2nc(CCNCCCCc3ccccn3)c[nH]2)c2ccccc2)cc1 | 6.17

target: Histamine H3 receptor (Cavia porcellus, UniProt Q9JI35); assay: Tested for Antagonistic activity at histamine H3 receptor in guinea pig ileal longitudinal muscle in the presence of mepyramine at a concentration of 1-3 micro M; format: functional; conditions: read-out: pA2 (converted)
Summary of the method: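 Field-stimulated ileal longitudinal muscle (15 V, 0.5 ms, 0.1 Hz), 37 °C, mepyramine 1–3 μM throughout. […] Antagonists used only at concentrations not blocking M3 receptors; apparent pA2 from rightward shift.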

Chain of Histamine H3 receptor (Q9JI35 whole entry): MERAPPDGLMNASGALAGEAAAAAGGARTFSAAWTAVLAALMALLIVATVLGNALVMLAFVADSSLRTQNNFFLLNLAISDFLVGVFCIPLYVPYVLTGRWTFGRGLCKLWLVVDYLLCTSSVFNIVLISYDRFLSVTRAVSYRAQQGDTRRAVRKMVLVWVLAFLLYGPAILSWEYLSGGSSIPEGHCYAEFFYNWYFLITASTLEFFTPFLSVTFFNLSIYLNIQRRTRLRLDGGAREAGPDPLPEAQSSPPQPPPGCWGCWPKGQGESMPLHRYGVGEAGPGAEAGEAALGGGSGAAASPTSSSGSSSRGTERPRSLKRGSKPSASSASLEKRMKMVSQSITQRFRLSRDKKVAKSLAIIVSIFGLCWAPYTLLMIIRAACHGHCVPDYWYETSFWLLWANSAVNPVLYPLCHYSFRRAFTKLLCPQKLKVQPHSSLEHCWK

Row | SMILES | Kb [nM]
16 | c1ccc(C(CCc2nc(CCNCCc3ccccn3)c[nH]2)c2ccccc2)cc1 | > 501
17 | c1ccc(C(CCc2nc(CCNCCc3cccnc3)c[nH]2)c2ccccc2)cc1 | > 501
18 | c1ccc(C(CCc2nc(CCNCCc3cnc[nH]3)c[nH]2)c2ccccc2)cc1 | > 1000
19 | c1ccc(C(CCc2nc(CCNCCCc3ccccn3)c[nH]2)c2ccccc2)cc1 | > 316
20 | c1ccc(C(CCc2nc(CCNCCCCc3ccccn3)c[nH]2)c2ccccc2)cc1 | > 501

target: Histamine H2 receptor (Cavia porcellus, UniProt P47747); assay: Tested for inhibition of histamine H2 receptor-induced rise in heart rate in guinea pig right atrium in the presence of mepyramine at a concentration of 0.3 micro M; format: tissue-based, Cardiac atrium; conditions: not given
Sequence (P47747 whole entry): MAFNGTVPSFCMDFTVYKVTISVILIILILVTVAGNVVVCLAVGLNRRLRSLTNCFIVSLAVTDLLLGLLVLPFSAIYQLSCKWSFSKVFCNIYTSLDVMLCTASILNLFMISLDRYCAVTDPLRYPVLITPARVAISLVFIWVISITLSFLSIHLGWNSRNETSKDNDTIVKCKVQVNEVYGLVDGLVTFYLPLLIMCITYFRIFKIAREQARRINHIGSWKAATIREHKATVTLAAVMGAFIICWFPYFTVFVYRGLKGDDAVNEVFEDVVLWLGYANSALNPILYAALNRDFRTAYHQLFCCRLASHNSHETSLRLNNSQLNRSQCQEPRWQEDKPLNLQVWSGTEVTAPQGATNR

Row | SMILES | EC50 [nM]
21 | c1ccc(C(CCc2nc(CCNCCc3cnc[nH]3)c[nH]2)c2ccccc2)cc1 | 10000

species: Cavia porcellus; assay: Full pA2 value of compound at 2-100 nM concentration of mepyramine in guinea pig ileum; format: functional; conditions: read-out: pA2 (converted)

Row | SMILES | Kb [nM]
22 | c1ccc(C(CCc2nc(CCNCCc3cnc[nH]3)c[nH]2)c2ccccc2)cc1 | 1.48

target: T1, Histamine H1 receptor; assay: Effective concentration against histamine H1 receptor in endothelium-Denuded rings of guinea pig Aorta; conditions: not given

Row | SMILES | EC50 [nM]
23 | c1ccc(C(CCc2nc(CCNCCc3ccccn3)c[nH]2)c2ccccc2)cc1 | 81.3
24 | c1ccc(C(CCc2nc(CCNCCc3cccnc3)c[nH]2)c2ccccc2)cc1 | 83.2
25 | c1ccc(C(CCc2nc(CCNCCc3cnc[nH]3)c[nH]2)c2ccccc2)cc1 | 9.77
26 | c1ccc(C(CCc2nc(CCNCCCCc3ccccn3)c[nH]2)c2ccccc2)cc1 | 14.1

target: Histamine H2 receptor (Cavia porcellus) (UniProt P47747); assay: not given; conditions: Cardiac atrium
Sequence (P47747 whole entry): as above

Row | SMILES | pD2
27 | c1ccc(C(CCc2nc(CCNCCc3ccccn3)c[nH]2)c2ccccc2)cc1 | 4.37
28 | c1ccc(C(CCc2nc(CCNCCc3cccnc3)c[nH]2)c2ccccc2)cc1 | 4.62
29 | c1ccc(C(CCc2nc(CCNCCCc3ccccn3)c[nH]2)c2ccccc2)cc1 | 4.96
30 | c1ccc(C(CCc2nc(CCNCCCCc3ccccn3)c[nH]2)c2ccccc2)cc1 | 4.78

species: Cavia porcellus; assay: Apparent pA2 value of compound at 3 nM concentration of mepyramine in guinea pig ileum; conditions: not given

Row | SMILES | Kb [nM]
31 | c1ccc(C(CCc2nc(CCNCCc3ccccn3)c[nH]2)c2ccccc2)cc1 | 1.74
32 | c1ccc(C(CCc2nc(CCNCCCc3ccccn3)c[nH]2)c2ccccc2)cc1 | 1.66

target: T2, Histamine H1 receptor; assay: (§1) Effective concentration against histamine H1 receptor in rat aorta; format: tissue-based; conditions: not given

Row | SMILES | EC50 [nM]
33 | c1ccc(C(CCc2nc(CCNCCc3ccccn3)c[nH]2)c2ccccc2)cc1 | 525

target: Histamine H1 receptor (Cavia porcellus) (UniProt P31389); assay: Concentration required for agonistic activity against histamine H1 receptor in guinea pig ileum; format: functional, tissue-based; conditions: not given

Row | SMILES | Concentration [µM]
34 | c1ccc(C(CCc2nc(CCNCCc3cnc[nH]3)c[nH]2)c2ccccc2)cc1 | 0.1

target: Histamine H1 receptor (Rattus norvegicus) (UniProt P31390); assay: Maximum response (E max) against H1 receptor in rat aorta; format: tissue-based; conditions: not given
Sequence (P31390 whole entry): as the sequence (P31390 whole entry) above

Row | SMILES | Emax [%]
35 | c1ccc(C(CCc2nc(CCNCCc3ccccn3)c[nH]2)c2ccccc2)cc1 | 59
36 | c1ccc(C(CCc2nc(CCNCCc3cnc[nH]3)c[nH]2)c2ccccc2)cc1 | 56
37 | c1ccc(C(CCc2nc(CCNCCCCc3ccccn3)c[nH]2)c2ccccc2)cc1 | 65

target: T2, Histamine H1 receptor; assay: as §1; conditions: not given

Row | SMILES | EC50 [nM]
38 | c1ccc(C(CCc2nc(CCNCCc3cnc[nH]3)c[nH]2)c2ccccc2)cc1 | 295
39 | c1ccc(C(CCc2nc(CCNCCCCc3ccccn3)c[nH]2)c2ccccc2)cc1 | 240

species: Cavia porcellus; assay: Apparent pA2 value at 3 nM concentration of mepyramine in guinea pig ileum; format: functional; conditions: read-out: pA2 (converted)

Row | SMILES | Kb [nM]
40 | c1ccc(C(CCc2nc(CCNCCc3cccnc3)c[nH]2)c2ccccc2)cc1 | 0.851

target: T1, Histamine H1 receptor; assay: Apparent pA2 value of compound at 10 nM concentration of mepyramine in guinea pig aorta; conditions: not given; remark: another data set of the same source

Row | SMILES | Kb [nM]
41 | c1ccc(C(CCc2nc(CCNCCc3ccccn3)c[nH]2)c2ccccc2)cc1 | 4.37
42 | c1ccc(C(CCc2nc(CCNCCCCc3ccccn3)c[nH]2)c2ccccc2)cc1 | 1.62

target: Histamine H1 receptor (Cavia porcellus) (UniProt P31389); assay: Concentration required for agonistic activity against histamine in guinea pig ileum; format: functional, tissue-based; conditions: not given

Row | SMILES | Concentration [µM]
43 | c1ccc(C(CCc2nc(CCNCCc3ccccn3)c[nH]2)c2ccccc2)cc1 | 10
44 | c1ccc(C(CCc2nc(CCNCCc3cccnc3)c[nH]2)c2ccccc2)cc1 | 10
45 | c1ccc(C(CCc2nc(CCNCCCc3ccccn3)c[nH]2)c2ccccc2)cc1 | 3
46 | c1ccc(C(CCc2nc(CCNCCCCc3ccccn3)c[nH]2)c2ccccc2)cc1 | 3

target: Histamine H1 receptor (Cavia porcellus) (UniProt P31389); assay: Maximum response (E max) against histamine H1 receptor in guinea pig ileum; format: tissue-based; conditions: not given

Row | SMILES | Emax [%]
47 | c1ccc(C(CCc2nc(CCNCCc3ccccn3)c[nH]2)c2ccccc2)cc1 | 92
48 | c1ccc(C(CCc2nc(CCNCCc3cccnc3)c[nH]2)c2ccccc2)cc1 | 64
49 | c1ccc(C(CCc2nc(CCNCCCCc3ccccn3)c[nH]2)c2ccccc2)cc1 | 89

target: Histamine H1 receptor (Cavia porcellus) (UniProt P31389); assay: Maximum response (E max) against Histamine H1 receptor in guinea pig ileum; format: tissue-based; conditions: not given

Row | SMILES | Emax [%]
50 | c1ccc(C(CCc2nc(CCNCCc3cnc[nH]3)c[nH]2)c2ccccc2)cc1 | 96

target: Histamine H1 receptor (Cavia porcellus) (UniProt P31389); assay: (§2) Equilibrium dissociation constant (pKp) against histamine H1 receptor in guinea pig ileum; format: tissue-based; conditions: not given

Row | SMILES | pKp
51 | c1ccc(C(CCc2nc(CCNCCc3cccnc3)c[nH]2)c2ccccc2)cc1 | 6.52
52 | c1ccc(C(CCc2nc(CCNCCc3cnc[nH]3)c[nH]2)c2ccccc2)cc1 | 7.67
53 | c1ccc(C(CCc2nc(CCNCCCc3ccccn3)c[nH]2)c2ccccc2)cc1 | 7.13
54 | c1ccc(C(CCc2nc(CCNCCCCc3ccccn3)c[nH]2)c2ccccc2)cc1 | 7.45

target: Histamine H1 receptor (Cavia porcellus) (UniProt P31389); assay: as §2; format: functional, tissue-based; conditions: not given

Row | SMILES | pKp
55 | c1ccc(C(CCc2nc(CCNCCc3ccccn3)c[nH]2)c2ccccc2)cc1 | 7.15

target: T1, Histamine H1 receptor; assay: Apparent pA2 value of compound at 10 nM concentration of mepyramine in guinea pig aorta; conditions: not given; remark: another data set of the same source

Row | SMILES | Kb [nM]
56 | c1ccc(C(CCc2nc(CCNCCc3cnc[nH]3)c[nH]2)c2ccccc2)cc1 | 3.24

target: T1, Histamine H1 receptor; assay: Effective concentration against histamine H1 receptor in guinea pig ileum; format: tissue-based; conditions: not given

Row | SMILES | EC50 [nM]
57 | c1ccc(C(CCc2nc(CCNCCc3ccccn3)c[nH]2)c2ccccc2)cc1 | 21.4
58 | c1ccc(C(CCc2nc(CCNCCc3cccnc3)c[nH]2)c2ccccc2)cc1 | 77.6
59 | c1ccc(C(CCc2nc(CCNCCc3cnc[nH]3)c[nH]2)c2ccccc2)cc1 | 5.5
60 | c1ccc(C(CCc2nc(CCNCCCc3ccccn3)c[nH]2)c2ccccc2)cc1 | 21.4
61 | c1ccc(C(CCc2nc(CCNCCCCc3ccccn3)c[nH]2)c2ccccc2)cc1 | 6.92
